The M2OR odorant receptor database

target: T1, UniProt A2ATE5; settings: stereoisomer not certain
T1 sequence (whole entry): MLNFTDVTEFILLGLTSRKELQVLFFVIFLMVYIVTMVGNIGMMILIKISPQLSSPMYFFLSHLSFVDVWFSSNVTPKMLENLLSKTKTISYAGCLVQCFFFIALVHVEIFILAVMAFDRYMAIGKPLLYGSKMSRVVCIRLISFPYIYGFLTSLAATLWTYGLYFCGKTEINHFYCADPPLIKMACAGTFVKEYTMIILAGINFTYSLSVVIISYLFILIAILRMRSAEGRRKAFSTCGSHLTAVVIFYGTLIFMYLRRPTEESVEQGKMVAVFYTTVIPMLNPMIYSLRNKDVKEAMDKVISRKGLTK
Method in brief: (§1)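 Whether a receptor–molecule pair is responsive (active) rests on the original authors' judgment that its measured signal was statistically different from baseline. Pairs without that judgment are non-responsive (inactive). Sources used varied assay methods, commonly transient luciferase assays in mammalian cell lines.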
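Also: active if original authors judged signal statistically different from baseline.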

Odorant receptor agonist call, active:
CCc1occc(=O)c1O

Odorant receptor agonist call, inactive:
COC(OC)c1ccccc1
COc1cnccn1
CCCCCC=CCCC=O
CCCCCCCCCC(=O)[O-].[H+]
CCc1nccnc1CC
C=CC(=C)CCC=C(C)C
CCCCCOC(=O)CC
CCCCCCCCCCCO
CCCCCCC(C=O)=Cc1ccccc1
CCOC(=O)C(C)CC (centres undefined)
COc1nccnc1C
CNc1ccccc1C(=O)OC
CCC(C)c1nccnc1OC (centres undefined)
c1ccc2ncccc2c1
CC(=O)C1(C)CC2=C(CCCC2(C)C)CC1C (centres undefined)
O=C([O-])CCCCCCC(=O)[O-].[H+].[H+]
CCCCCCCCCC=CC=O
CC=C(C)C=O
CCCCCCCOC(=O)C(C)C
CC(=O)OC1(C)CCC23CC1C(C)(C)C2CCC3C (centres undefined)
C=C(C)C1CC=C(C)CC1 (centres undefined)
CCc1ncc(C)nc1CC
Cc1ccc(C(C)C)c(O)c1
C1CCOC1
COc1nccnc1C(C)C
CC1(C)CC(=O)CC(=O)C1
O=C(OCc1ccccc1)c1ccccc1O
CCCCCC(=Cc1ccccc1)C(OC)OC
CCSCC
CC=CC(=O)C1=C(C)CCCC1(C)C
CCSSCC
CCN(CC)CC
CCC(C)O (centres undefined)
CCc1ccccc1O
C=CC(=O)CCCCC
C=C(C)C1CCC(C)C(O)C1 (centres undefined)

target: T2, UniProt A2AVB0; settings: stereoisomer not certain
T2 sequence (whole entry): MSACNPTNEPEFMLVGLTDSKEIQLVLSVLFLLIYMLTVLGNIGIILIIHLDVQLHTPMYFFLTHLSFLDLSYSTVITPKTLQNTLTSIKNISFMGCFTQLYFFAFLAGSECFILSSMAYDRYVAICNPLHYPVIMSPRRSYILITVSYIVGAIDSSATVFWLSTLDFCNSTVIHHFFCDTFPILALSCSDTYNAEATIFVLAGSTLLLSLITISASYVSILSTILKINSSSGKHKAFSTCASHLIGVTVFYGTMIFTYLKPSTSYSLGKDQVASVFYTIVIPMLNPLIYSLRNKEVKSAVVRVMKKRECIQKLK
Method in brief: as §1

Odorant receptor agonist call, inactive:
COC(OC)c1ccccc1
COc1cnccn1
CCCCCC=CCCC=O
CCCCCCCCCC(=O)[O-].[H+]
CCc1nccnc1CC
CCc1occc(=O)c1O
C=CC(=C)CCC=C(C)C
CCCCCOC(=O)CC
CCCCCCCCCCCO
CCCCCCC(C=O)=Cc1ccccc1
CCOC(=O)C(C)CC (centres undefined)
COc1nccnc1C
CNc1ccccc1C(=O)OC
CCC(C)c1nccnc1OC (centres undefined)
c1ccc2ncccc2c1
CC(=O)C1(C)CC2=C(CCCC2(C)C)CC1C (centres undefined)
O=C([O-])CCCCCCC(=O)[O-].[H+].[H+]
CCCCCCCCCC=CC=O
CC=C(C)C=O
CCCCCCCOC(=O)C(C)C
CC(=O)OC1(C)CCC23CC1C(C)(C)C2CCC3C (centres undefined)
C=C(C)C1CC=C(C)CC1 (centres undefined)
CCc1ncc(C)nc1CC
Cc1ccc(C(C)C)c(O)c1
C1CCOC1
COc1nccnc1C(C)C
CC1(C)CC(=O)CC(=O)C1
O=C(OCc1ccccc1)c1ccccc1O
CCCCCC(=Cc1ccccc1)C(OC)OC
CCSCC
CC=CC(=O)C1=C(C)CCCC1(C)C
CCSSCC
CCN(CC)CC
CCC(C)O (centres undefined)
CCc1ccccc1O
C=CC(=O)CCCCC
C=C(C)C1CCC(C)C(O)C1 (centres undefined)
